Hits are enriched below; roughly 2.9% of the tested compounds scored in any of these assays.
Ins promoter up: MIN6 insulin promoter up-regulation | actives 0.3% (n = 190,000) | MIN6 insulin promoter-GFP reporter, high-content imaging; hits give high values | z-score at 5 µM;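 active = z-score above 3 at 5 µM with at least 500 cells counted in the well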
MT stabilizer: microtubule stabilizers in HeLa cells; % tubulin-high responders, % at 10 µM; HeLa tubulin immunostaining HCS, 24 h; share of cells brighter than vehicle mean+2SD; actives 0.83% (n = 200,000);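 active = plate Z-score above 3 for both tubulin-high and condensed-nucleus cell shares, with cell loss under 80%, at 10 µM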;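 note: anti alpha tubulin signal scored within the nucleus-defined area of each cell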
Autophagy HCS: autophagy modulation, high-content screen | MEF GFP-LC3 puncta imaging; test concentration mostly 10 µM | calls only at 10 µM (by protocol) | actives 0.98% (n = 190,000) | AID 463193;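 active = percentage of spot-positive cells more than 3 SD above its plate mean, without a fluorescence outlier flag or 80% toxicity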
b-catenin transl: beta-catenin nuclear translocation modulation. HeLa beta-catenin nuclear translocation, immunofluorescence imaging. AID 1665. actives 0.3% (n = 190,000). nuclear translocation activity, % at 5 µM;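 active = nuclear translocation activity above 50% at 5 µM, with a well cell count of 50 or more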;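 note: per-cell ratio of nuclear to cytoplasmic median beta-catenin stain intensity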
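System: Human HeLa cells, endogenous beta-catenin | Compound dosing: 5 µM primary, 0.02–20 µM confirmation | Timing: 24 h compound exposure at 37°C, 5% CO2 | Measured by: Fluorescence imaging of beta-catenin antibody stain plus DAPI | Read-out basis: % activation of per-cell nuclear versus cytoplasmic median beta-catenin signal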
Wee1 stabilizer: inhibitors of human Wee1 degradation; P30291; HeLa Luc-Wee1K328M stability, luciferase luminescence; 100% = proteasome inhibitor MG132 effect; reporter increase, % at 5 µM; actives 1.2% (n = 220,000); AID 1321;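 active = activation above the mean of all tested compounds plus 3 SD, set per screening run, cut at about 8.8% in these data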;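 note: cells exposed to compound for 20 h before luminescence read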
Target sequence (P30291 whole entry K328M): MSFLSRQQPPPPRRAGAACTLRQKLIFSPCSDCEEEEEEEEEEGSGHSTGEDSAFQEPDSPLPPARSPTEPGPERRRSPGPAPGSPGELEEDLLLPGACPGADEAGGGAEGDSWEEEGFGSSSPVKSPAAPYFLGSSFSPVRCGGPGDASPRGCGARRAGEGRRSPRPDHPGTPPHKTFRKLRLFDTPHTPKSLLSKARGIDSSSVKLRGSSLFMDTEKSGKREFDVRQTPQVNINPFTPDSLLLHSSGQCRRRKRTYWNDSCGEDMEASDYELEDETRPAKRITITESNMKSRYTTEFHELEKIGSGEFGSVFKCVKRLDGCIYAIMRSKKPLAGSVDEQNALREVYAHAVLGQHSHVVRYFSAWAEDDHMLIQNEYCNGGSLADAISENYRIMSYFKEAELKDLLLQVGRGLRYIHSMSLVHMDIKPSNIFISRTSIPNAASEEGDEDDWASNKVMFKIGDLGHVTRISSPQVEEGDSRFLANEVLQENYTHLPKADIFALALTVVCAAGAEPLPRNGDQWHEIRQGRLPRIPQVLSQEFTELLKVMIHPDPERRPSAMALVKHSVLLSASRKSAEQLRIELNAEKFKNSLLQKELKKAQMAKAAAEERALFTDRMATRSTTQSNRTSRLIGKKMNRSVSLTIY
A number is an active result; i = inactive; ? = inconclusive; nt = not tested or not shown; + = active, no number.

SMILES | Ins promoter up | MT stabilizer | Autophagy HCS | b-catenin transl | Wee1 stabilizer
O=C(NCc1ccccn1)C(=O)C1C(=O)Nc2ccccc21 (stereo not given) | i | i | i | i | 9.5
CCCCOC(=O)c1ccc(NC(=O)COC(=O)CSc2nc(C)cc(C)n2)cc1 | i | i | i | nt | i
O=C1N/C(=N\N=C\c2cccs2)SC1Cc1cccc(Cl)c1 (stereo not given) | i | 21.6 | i | i | i
Cc1sc2nc(CN3CCCC3)nc(N3CCN(C(=O)c4ccco4)CC3)c2c1C | i | i | + | i | i
CCN(CC)CCOC(=O)c1ccc(NC(=O)/C=C/c2cccs2)cc1 | i | i | i | nt | i
CSc1nc(N(C)NC(=O)c2ccccc2)c2ccccc2n1 | i | 33 | i | 54 | i
CCc1cccc(C)c1NC(=S)N(CCCN1CCOCC1)Cc1cccnc1 | i | i | i | nt | i
CC[n+]1c(/C=C/C=C/N(C(C)=O)c2ccccc2)sc2cc(OC)ccc21 | nt | 73 | ? | 165 | i
COc1ccc(Cn2cc3c(-c4ccc(F)cc4)nnc-3c3cc(OC)c(OC)cc32)cc1 | i | i | i | i | i
O=C1NC2c3ccccc3C(=O)N2c2c1cnn2-c1ccccc1 (stereo not given) | i | 11 | i | i | i
O=C(Nc1nc2ccccc2c(=O)s1)c1ccco1 | i | nt | nt | i | 10.2
COc1ccc(C(=O)Nc2ccc(N3CCCC3)cc2)cc1 | i | i | i | nt | i
COc1cc2cc(C)c(SCC(=O)N3CCN(C(=O)c4ccco4)CC3)nc2cc1OC | i | nt | nt | i | i
Clc1ccc2c(c1)C(N1CCNCC1)Cc1ccccc1S2 (stereo not given) | nt | i | + | i | i
O=C(COC(=O)Cc1ccc(Cl)cc1)Nc1c(F)cccc1F | i | i | i | i | i
O=C(Nc1cccc(C(=O)O)c1)/C(=C\c1ccc2c(c1)OCO2)NC(=O)c1ccc(Br)cc1 | i | i | i | i | i
CCc1ccc(NC(=O)c2cc(C(C)C)on2)cc1 | 3.36 | i | i | i | i
COc1cccc2c(SCC(=O)N/N=C/c3ccccc3)cc(C)nc12 | i | i | i | i | i
O=C(CSc1nc2ccccc2o1)NCc1ccc2c(c1)OCO2 | i | i | nt | i | i
CCC(C)Sc1nc2ccccc2n1CC(=O)O (stereo not given) | nt | i | i | nt | i
CCN1CCN(C(c2cccs2)C(C)NS(=O)(=O)c2ccccc2)CC1 (stereo not given) | i | i | i | i | 11
CCOC(=O)c1nn(-c2ccccc2)c2nnc(Cc3ccccc3)c(=O)n12 | i | i | i | i | i
Cc1ccc(NC(=O)Cn2c(=O)oc3ccccc32)cc1 | i | i | i | i | i
COc1ccc(-c2nn(C)c(=O)[nH]2)cc1 | i | nt | nt | i | 11
O=C(O)Cc1cn(Cc2ccc(F)cc2)c2ccccc12 | i | i | i | i | i
SMILES | Ins promoter up | MT stabilizer | Autophagy HCS | b-catenin transl | Wee1 stabilizer
CCc1nc(N2CCN(C(=O)c3ccco3)CC2)c2oc3ccccc3c2n1 | i | 27 | i | i | i
COC(=O)c1c(NC(=O)/C=C/C(=O)O)sc(Cc2ccccc2)c1C | i | i | i | i | i
COc1ccc(-c2c/c(=N\c3nc(-c4ccccc4)c(C)s3)c3ccccc3o2)cc1O | i | i | i | 164.6 | i
O=C(N/N=C/c1ccccn1)c1cc(-c2ccncc2)nc2ccccc12 | i | i | i | i | i
COc1ccc2nc(C)cc(SCC(=O)N/N=C/c3ccc(O)c(O)c3)c2c1 | i | i | i | i | i
CCn1nc(-c2ccccc2)c2nc3ccccc3nc21 | i | i | + | i | i
COc1ccc(/C=N/NC(=O)c2cc(OC)c(OC)c(OC)c2)cc1CN1CCc2cc(OC)c(OC)cc2C1C (stereo not given) | i | 20.3 | i | i | i
COc1cc(NC(=O)Cn2c(=O)n(-c3cccc(C)c3)c(=O)c3c(C)c(C)sc32)cc(OC)c1 | i | i | i | i | i
CCCNC(=O)N1CCN(Cc2ccco2)CC1 | i | i | i | i | i
CCOC(=O)c1nc(N2CCN(C(=O)OCC)CC2)c2c3c(sc2n1)CCCC3 | i | i | + | i | i
NNC(=O)CCc1nc2ccccc2[nH]1 | i | i | i | i | i
N#Cc1c2c(c(Nc3ccccc3)n3c1nc1ccccc13)CCC2 | i | i | i | i | i
CN(C)/C=C/C(=O)c1cnc(-c2ccc(Cl)cc2)s1 | i | i | i | i | i
COc1cccc(OC)c1OCCN(C)C | 3.98 | i | i | i | i
CCOc1ccccc1NC(=O)CC1Nc2cc(C)c(C)cc2NC1=O (stereo not given) | i | 22.9 | i | nt | i
Cc1ccc(NC(=O)N(Cc2ccc3c(c2)OCO3)Cc2cc3cc4c(cc3[nH]c2=O)OCCO4)cc1 | i | i | + | i | i
CC(C1CC1)N(Cc1ccccc1)C(=S)Nc1ccccc1 (stereo not given) | i | i | i | i | 9.6
CCCN1CCC(=NNc2ccc(S(=O)(=O)N(CC)CC)cc2[N+](=O)[O-])CC1 | i | i | i | 111.7 | i
O=c1ccc(NS(=O)(=O)c2ccccc2Cl)cn1Cc1ccc(Cl)c(Cl)c1 | i | i | i | i | i
N#Cc1ccc(-c2ccccc2)nc1SCC(=O)c1cccc(Cl)c1 | nt | i | + | i | i
Cc1ccc(N(C(=O)Cn2nnc(-c3ccc(F)cc3)n2)C(CC(C)C)C(=O)NCC2CCCO2)cc1 (stereo not given) | nt | i | i | nt | i
CC(=O)Nc1cccc(NC(=O)c2c(-c3c(Cl)cccc3Cl)noc2C)c1 | nt | i | i | i | i
Cc1nc(CSc2nc3[nH]ncc3c(=O)n2-c2ccccc2)cs1 | i | i | i | nt | i
C=C(C)COc1ccc(-c2[nH]ncc2-c2ccc(OC)cc2)c(O)c1 | i | nt | nt | i | i
O=C(Nc1nc2cc3c(cc2s1)OCO3)c1ccco1 | i | nt | nt | i | i
SMILES | Ins promoter up | MT stabilizer | Autophagy HCS | b-catenin transl | Wee1 stabilizer
CCOC(=O)CSc1nc(C(C)(C)C)nc2ccccc12 | i | i | i | i | i
Cc1nc(-c2ccccn2)nc(N2CCOCC2)c1Cl | i | nt | nt | i | 10.2
COc1cccc(-n2cnc3scc(-c4cccs4)c3c2=O)c1 | i | i | i | nt | i
CCn1c2ccc(Cl)cc2c2nc3ccccc3nc21 | i | i | i | i | i
COc1ccc(/C=C2\CCCC3C2=NC(=S)NC3c2ccc(OC)cc2)cc1 (stereo not given) | i | i | i | 55.6 | i
CCNC(=O)c1ccc2c(c1)C1C3CCC(C3)C1C(c1ccccc1)N2 (stereo not given) | i | i | i | i | i
COc1ccc(COc2cc(-c3cccc(OC)c3)nc3ccc(NC(=O)c4cccnc4)cc23)cc1 | nt | i | + | nt | i
CCc1cccc2c(SCC(=O)NCC3CCCO3)nc(-c3ccc(F)cc3)nc12 (stereo not given) | i | i | + | i | i

From PubChem
